Assay outcomes (PubChem)
Apaf-1 act: activates human Apaf-1 apoptosome; AID 489031; actives 0.31% (n = 330,000); Apaf-1 apoptosome caspase-3 activation, DEVD-Rh110 fluorescence; active compounds read low; activity change, negative = activation, % at 20 µM;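 active = activity change at or below -40% at 20 µM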
Target sequence (O14727 whole entry, looked up): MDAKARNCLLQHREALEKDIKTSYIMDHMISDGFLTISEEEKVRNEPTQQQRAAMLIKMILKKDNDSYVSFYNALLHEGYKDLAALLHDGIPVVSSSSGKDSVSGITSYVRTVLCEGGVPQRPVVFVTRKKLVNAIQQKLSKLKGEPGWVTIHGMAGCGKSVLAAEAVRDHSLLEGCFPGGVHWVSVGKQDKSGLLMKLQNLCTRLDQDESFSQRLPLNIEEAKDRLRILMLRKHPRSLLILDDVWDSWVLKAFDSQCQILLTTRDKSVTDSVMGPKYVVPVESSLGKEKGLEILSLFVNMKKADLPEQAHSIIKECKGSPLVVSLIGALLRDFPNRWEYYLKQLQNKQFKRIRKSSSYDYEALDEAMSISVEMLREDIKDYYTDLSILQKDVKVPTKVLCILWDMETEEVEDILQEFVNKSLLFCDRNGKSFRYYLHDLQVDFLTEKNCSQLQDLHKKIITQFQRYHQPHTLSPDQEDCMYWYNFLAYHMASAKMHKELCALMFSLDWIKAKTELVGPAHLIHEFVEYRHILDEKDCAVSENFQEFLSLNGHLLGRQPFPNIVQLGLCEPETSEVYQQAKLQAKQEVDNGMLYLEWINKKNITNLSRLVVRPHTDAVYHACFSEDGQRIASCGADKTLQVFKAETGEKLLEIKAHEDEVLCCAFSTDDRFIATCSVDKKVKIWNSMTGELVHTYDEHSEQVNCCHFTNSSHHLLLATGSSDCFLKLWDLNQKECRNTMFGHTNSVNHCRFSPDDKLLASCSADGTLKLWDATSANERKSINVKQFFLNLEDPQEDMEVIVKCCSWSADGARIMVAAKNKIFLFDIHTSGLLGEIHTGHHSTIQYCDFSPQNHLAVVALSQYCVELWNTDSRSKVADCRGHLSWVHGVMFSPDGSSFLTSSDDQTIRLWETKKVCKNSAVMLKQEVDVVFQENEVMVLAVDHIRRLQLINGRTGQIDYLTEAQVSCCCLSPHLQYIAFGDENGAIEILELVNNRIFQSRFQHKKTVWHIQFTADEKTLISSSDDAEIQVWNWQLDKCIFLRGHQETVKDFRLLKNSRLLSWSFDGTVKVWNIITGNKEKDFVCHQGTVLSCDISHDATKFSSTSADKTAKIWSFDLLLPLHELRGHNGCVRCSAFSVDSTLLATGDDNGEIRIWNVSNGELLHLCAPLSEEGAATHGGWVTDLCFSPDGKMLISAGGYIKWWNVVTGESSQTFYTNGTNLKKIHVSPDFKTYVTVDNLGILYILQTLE
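Material: reconstituted apoptosome of Apaf-1, cytochrome c, caspase-9, procaspase-3; times: 30 min preincubation, 50 min reaction, room temperature; measured by: fluorescence, 540 nm emission, 480 nm excitation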
Rh110 interf act: counter-screen for Apaf-1 activators: fluorescence interference. Rh110 fluorescence interference, quenched caspase reaction, Ex480/Em540. fluorescence interference (activity change), % at 20 µM, hits read low. AID 504616. 980 tested, under 10 active. shares compounds with Apaf-1 act;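 active = mean activity change at or below -40% when tested at 20 µM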
Apaf-1 act conf2: confirmation of human Apaf-1 activators; shares compounds with Apaf-1 act; reconstituted apoptosome caspase-3 activity, DEVD-Rh110 fluorescence; active compounds read low; activity change, negative = activation, % at 20 µM; actives 5% (n = 980);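 active = mean activity change at or below -40%, meaning activation of 40% or more, at 20 µM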
Fluor interf act: counter-screen for Apaf-1 activators: fluorescence interference, dose response; shares compounds with Apaf-1 act; 55 tested, under 10 active; AID 588592; EC50, µM; fluorescence interference counterscreen, Apaf-1 activator assay; call rule not given here
* hit, by the source's call; x = no result given; + = active, no number. These entries were drawn from the full list.

SMILES | Apaf-1 act | Rh110 interf act | Apaf-1 act conf2 | others
CC(C)Cn1c(N)c(C(=O)COC(=O)C2CCCCC2)c(=O)n(C)c1=O | 43 | x | x
COc1cc(NC(=O)c2ccnc(N)c2)cc(C(=O)Nc2cccc(C(F)(F)F)c2)c1 | -261* | 13 | 15
CCc1ccc(N=C2NC(=O)/C(=C/c3cc(Br)c(OCC(=O)O)c(OC)c3)S2)cc1 | -99* | 6 | -67* | Fluor interf act=>100
Cc1c(C(=O)N(CCc2ccccc2)Cc2ccccc2)cccc1[N+](=O)[O-] | 41 | x | x
CC(C)[C@H](NC(=O)N1CCC(Cc2ccccc2)CC1)C(=O)O | 42 | x | x
COc1cc(/C=C/c2cc[n+](C)cc2)ccc1OCC(=O)Nc1ccc(Cl)c(Cl)c1 | 73 | x | x
CCOC(=O)c1sc2nc3c(SCC(=O)O)cc(C(=O)c4ccccc4O)cn3c(=O)c2c1C | -189* | 6 | -24
Cc1ccc(-c2nn3c(C)nnc3c3ccccc23)cc1S(=O)(=O)NC(C)c1ccccc1 (stereo not given) | 57 | x | x
CC(N=Cc1cccc(O)c1O)c1ccccc1 (stereo not given) | 71 | x | x
Cc1cc2cc(CNS(=O)(=O)c3ccccc3)ccc2n1C | 61 | x | x
C#CCOCCOCCOCCNc1nc(N2CCN(C(=O)CCCCCCCCCCNC(=O)[C@H]([C@@H](C)CC)n3cc(CCCCCN)nn3)CC2)nc(N2CCN(C(=O)CCCCCCCCCCNC(=O)[C@H](CO)n3cc(CCCCCN)nn3)CC2)n1 | 71 | x | x
COc1ccc(N2CCN(Cc3nc4ccccc4n3C)CC2)cc1 | -108* | 0 | -1
CCCCc1nn2c(N)c(/C=C3\C=Nc4ccccc43)c(=O)nc2s1 | -459* | 19 | 30
NC(=O)[C@@H]1CCCNc2c(I)cc([N+](=O)[O-])cc2C(=O)N[C@@H](CCCN=C(N)N)C(=O)N[C@@H](CCCN=C(N)N)C(=O)N1 | 41 | x | x
O=S(=O)(c1ccc(F)cc1)N1CCN(S(=O)(=O)c2ccc3c(c2)OCCO3)CC1 | -217* | 0 | 13
CCC(C)(C(=O)NC1CCCC1)N(C(=O)c1ccccn1)c1ccc(C)cc1 (stereo not given) | -78* | 6 | 14
COC(=O)CCC(=O)OC1(C)C(=O)C2=CN(C(CO)CO)C(c3ccc(OC)cc3)=CC2=C(Br)C1=O (stereo not given) | 81 | x | x
CCCC(CCC)C(=O)O | -6 | x | x
Cc1cccc(CNc2ncnc3ccc(-c4ccc5c(c4)OCCO5)cc23)c1 | 42 | x | x
COC(=O)C1=C(C)N(Cc2ccccc2)C(=NCCc2c[nH]c3ccccc23)N[C@H]1c1cccc(F)c1 | 60 | x | x
CC(C)(C)NC(=O)CC1C(=O)NCCN1Cc1c(F)cccc1Cl (stereo not given) | -41* | 1 | 7
O=C(O)c1ccc(NC2=C(n3nnc4ccccc43)C(=O)c3ccccc3C2=O)cc1 | 73 | x | x
CCOc1ccccc1NC(=O)CCS(=O)(=O)c1ccc(Br)cc1 | -220* | 12 | -128* | Fluor interf act=>100
C=C(C)C(=O)Nc1cccc(C2=NOC3(C2)C[C@@H](C(N)=O)N(C(=O)C(=C)C)C3)c1 (stereo not given in full) | -291* | 1 | -133* | Fluor interf act=>100
Cc1[nH]n(-c2ccccc2)c(=O)c1C(=O)c1ccccc1 | 61 | x | x
SMILES | Apaf-1 act | Rh110 interf act | Apaf-1 act conf2 | others
Cc1ccc(C)c(S(=O)(=O)/N=C2\C=C(NS(=O)(=O)c3ccccc3)C(=O)c3ccccc32)c1 | 78 | x | x | Fluor interf act=>100
CC(C)C[C@@H]1CN=C(N)N1C[C@@H]1CCCN1C[C@H](C)N1C[C@@H](Cc2ccccc2)N(CCc2ccc(Cl)c(Cl)c2)C1=N | 63 | x | x
O=C(OCc1nc2ccccc2s1)c1ccc([N+](=O)[O-])o1 | 69 | x | x
CC(=O)c1ccc(OCC(O)CN2CCN(Cc3ccc4c(c3)OCO4)CC2)cc1 (stereo not given) | 0 | x | x
O=C(CSc1nc2ccccc2s1)N/N=C/c1ccco1 | -62* | 0 | 7
O=[N+]([O-])c1ccccc1-c1ccc(C(=S)N2CCCC2)o1 | 47 | x | x
Cc1c2ccccc2nc2c(F)c(NCCO)c(F)c(F)c12 | 54 | x | x
CC1(OC(=O)C2CCCC2)C(=O)C=C2C=C(c3ccsc3)N(CCCCO)C=C2C1=O (stereo not given) | 54 | x | x
Clc1cccc(CSc2nnc(-c3ccccn3)n2Cc2ccco2)c1 | 42 | x | x
COC(=O)c1ccccc1-c1c2ccc(=N)cc-2oc2cc(N)ccc12 | -332* | + | -82*
CC(OC(=O)c1ccc(-n2cnnn2)cc1)C(=O)Nc1ccccc1F (stereo not given) | -229* | 11 | 13
C(=N\c1c(-c2ccccc2)nc2n1CCS2)/c1ccccc1 | 41 | x | x
C#CCOCCOCCOCCNc1nc(N2CCN(C(=O)CCCCCCCCCCNC(=O)[C@H]([C@@H](C)CC)n3cc(CCCCN=C(N)N)nn3)CC2)nc(N2CCN(C(=O)CCCCCCCCCCNC(=O)[C@H](CCCCN)n3cc(C[C@@H](C)CC)nn3)CC2)n1 | 55 | x | x
Cc1ccc2oc(=O)cc(CN3CC(C)OC(C)C3)c2c1 (stereo not given) | -66* | 11 | 8
Cc1ccc(C(=O)c2c(C)oc3c2C(=O)C(=O)c2ccccc2-3)cc1 | 88 | x | x
Cc1cc(C)c(S(=O)(=O)/N=C2\C=C(NS(=O)(=O)c3ccccc3)C(=O)c3ccccc32)c(C)c1 | 64 | x | x
O=C(C[C@H]1C[C@H](C(=O)N2CCOCC2)[C@@]2(CCC3CCCC3)c3[nH]c4cc(-c5ccco5)ccc4c3CCN2C1=O)NCCCn1ccnc1 | 62 | x | x
N/C(=N\OC(=O)c1ccc(Cl)cc1Cl)c1cccnc1 | 76 | x | x
COC(=O)/C(=C/Nc1ccc(O)cc1)[N+](=O)[O-] | 91 | x | x
CCOc1ccc(/C=C/[N+](=O)[O-])c2ccccc12 | 80 | x | x
COc1cc(/C=C2\C(=O)N(CCC#N)N=C2C)c(Br)cc1OC(C)C | 79 | x | x
CCN1CCCC1CNC(=O)C1CCN(Cc2nc(-c3cccc(Br)c3)oc2C)CC1 (stereo not given) | -90* | x | x
CN(C)CCCNC(=O)C[C@H]1C[C@H](C(=O)N2CCCCC2)[C@@]2(C)c3[nH]c4cc(-c5ccco5)ccc4c3CCN2C1=O | 42 | x | x
Cn1c(=O)nc2n(Cc3ccccc3)c3ccccc3cc-2c1=O | -172* | 2 | 14
COc1ccc(S(=O)(=O)N2CCCCCC2)cc1C(=O)NCCc1ccccc1 | 47 | x | x
SMILES | Apaf-1 act | Rh110 interf act | Apaf-1 act conf2 | others
CCC[C@@H](CN1CCC[C@H]1CN1C(N)=NC[C@H]1CC(C)C)N1C[C@@H](Cc2ccccc2)N(CCCC2CCCC2)C1=N | 59 | x | x
Oc1ccc(NCc2cccc(OCc3ccccc3)c2)cc1 | 91 | x | x
COc1ccc(CN2C(=O)Cc3c2nc(N)c2c(N)nc(N4CCCCC4)c(C#N)c32)cc1 | 51 | x | x
C#CCOCCOCCOCCNc1nc(N2CCN(C(=O)CCCCCCCCCCNC(=O)Cn3cc(CCCCCN)nn3)CC2)nc(N2CCN(C(=O)CCCCCCCCCCNC(=O)[C@@H](CCC(=O)O)n3cc(CCCCCN)nn3)CC2)n1 | 59 | x | x
CC(NC(=O)CC1CCCCC1)c1ccccc1 (stereo not given) | -109* | x | x
O=C1Nc2cc(Cl)c(Cl)cc2N(O)N1c1cccc(Cl)c1 | 44 | x | x
Cc1ccc(C)c(N2CCN(S(=O)(=O)c3cn(C)cn3)CC2)c1 | -78* | -4 | 8
COc1ccc2c3c(cccc13)N(C)N=C2C | 73 | x | x
CC[C@@H](C)[C@@H]1CN([C@@H](CN2CCC[C@H]2CN2C(N)=NC[C@@H]2Cc2ccccc2)C(C)C)C(=N)N1CCCC1CCCC1 | 63 | x | x
CCN1CCN(CCNC(=O)c2ccc(/C=C3\Sc4ccccc4N(Cc4ccccc4F)C3=O)cc2)CC1 | 41 | x | x
